Test results reported in ChEMBL document CHEMBL4354876, “A Selective Modulator of Peroxisome Proliferator-Activated Receptor γ with an Unprecedented Binding Mode” (J Med Chem, 2020).
Activity calls are given as the source filed them. The calls are words filed in the database; no cut-off is given here.

What was measured:
[1] = target: T1, Peroxisome proliferator-activated receptor gamma (Homo sapiens, UniProt P37231); experiment: Partial agonist activity at Gal4-fused PPARgamma LBD (unknown origin) expressed in HEK293T cells after 14 to 16 hrs by dual-Glo luciferase assay; type: cell-based
T1 sequence (P37231 whole entry): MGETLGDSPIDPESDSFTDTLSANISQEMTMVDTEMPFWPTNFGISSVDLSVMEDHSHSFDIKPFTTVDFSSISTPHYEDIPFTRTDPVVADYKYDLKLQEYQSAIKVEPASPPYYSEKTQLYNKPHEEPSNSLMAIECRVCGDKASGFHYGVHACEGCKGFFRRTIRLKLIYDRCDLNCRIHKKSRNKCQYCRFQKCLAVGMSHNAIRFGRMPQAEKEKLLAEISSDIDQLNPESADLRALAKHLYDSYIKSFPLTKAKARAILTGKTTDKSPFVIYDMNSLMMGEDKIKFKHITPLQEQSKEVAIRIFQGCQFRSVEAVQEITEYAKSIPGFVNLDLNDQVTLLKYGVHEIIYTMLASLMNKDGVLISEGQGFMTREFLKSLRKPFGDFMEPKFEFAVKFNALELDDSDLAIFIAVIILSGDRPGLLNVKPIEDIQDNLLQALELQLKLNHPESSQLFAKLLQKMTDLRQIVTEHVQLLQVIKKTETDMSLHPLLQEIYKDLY
Summary of the method: (§1)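 Gal4 hybrid reporter assay in transiently transfected HEK293T cells. Constructs fuse the yeast Gal4 DNA-binding domain to the human receptor LBD. Firefly luciferase is the reporter. Constitutive renilla luciferase monitors transfection efficiency and toxicity. EC50 and maximal relative activation are reported as mean±S.E.M., n≥3.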

[2] = target: T2, Peroxisome proliferator-activated receptor alpha (Homo sapiens) (UniProt Q07869); experiment: Partial agonist activity at Gal4-fused PPARalpha LBD (unknown origin) expressed in HEK293T cells after 14 to 16 hrs by dual-Glo luciferase assay relative to GW7647; type: cell-based; summary of the method: as §1
T2 sequence (whole entry): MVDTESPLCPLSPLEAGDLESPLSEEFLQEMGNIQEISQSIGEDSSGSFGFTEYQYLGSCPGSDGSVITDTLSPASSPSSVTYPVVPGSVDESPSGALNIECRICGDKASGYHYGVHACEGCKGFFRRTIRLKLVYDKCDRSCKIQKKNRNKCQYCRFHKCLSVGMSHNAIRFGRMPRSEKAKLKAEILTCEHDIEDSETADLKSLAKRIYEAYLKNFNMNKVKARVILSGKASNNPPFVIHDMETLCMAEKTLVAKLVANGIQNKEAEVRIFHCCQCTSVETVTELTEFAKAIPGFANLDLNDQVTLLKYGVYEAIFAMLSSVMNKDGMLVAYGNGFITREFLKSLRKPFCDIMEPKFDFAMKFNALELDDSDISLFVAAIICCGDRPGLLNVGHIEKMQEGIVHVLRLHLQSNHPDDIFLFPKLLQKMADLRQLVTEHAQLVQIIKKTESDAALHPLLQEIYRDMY

[3] = target: T3, Peroxisome proliferator-activated receptor delta (Homo sapiens) (UniProt Q03181); experiment: Partial agonist activity at Gal4-fused PPARdelta LBD (unknown origin) expressed in HEK293T cells at 10 uM after 14 to 16 hrs by dual-Glo luciferase assay; type: cell-based
T3 sequence (whole entry): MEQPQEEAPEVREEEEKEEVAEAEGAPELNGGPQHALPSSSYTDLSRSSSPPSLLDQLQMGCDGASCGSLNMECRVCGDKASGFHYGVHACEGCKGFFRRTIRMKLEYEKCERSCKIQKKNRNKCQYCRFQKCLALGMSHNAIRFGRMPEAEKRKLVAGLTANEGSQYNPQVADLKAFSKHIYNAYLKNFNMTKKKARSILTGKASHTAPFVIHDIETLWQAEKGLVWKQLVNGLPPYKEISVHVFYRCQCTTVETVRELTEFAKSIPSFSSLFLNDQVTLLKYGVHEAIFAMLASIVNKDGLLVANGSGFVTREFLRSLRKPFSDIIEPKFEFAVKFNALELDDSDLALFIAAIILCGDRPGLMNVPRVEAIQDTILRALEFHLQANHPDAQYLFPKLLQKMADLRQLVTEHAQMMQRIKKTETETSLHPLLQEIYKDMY

[4] = target: T4, Peroxisome proliferator-activated receptor alpha (Homo sapiens, UniProt Q07869); experiment: Partial agonist activity at Gal4-fused PPARalpha LBD (unknown origin) expressed in HEK293T cells after 14 to 16 hrs by dual-Glo luciferase assay; type: cell-based; summary of the method: as §1
T4 sequence (Q07869 whole entry): T2 sequence (whole entry)

[5] = target: T5, Peroxisome proliferator-activated receptor gamma (Homo sapiens) (UniProt P37231); experiment: Partial agonist activity at Gal4-fused PPARgamma LBD (unknown origin) expressed in HEK293T cells after 14 to 16 hrs by dual-Glo luciferase assay relative to pioglitazone; type: cell-based; summary of the method: as §1
T5 sequence (whole entry): T1 sequence (P37231 whole entry)

[6] = target: T6, Peroxisome proliferator-activated receptor delta (Homo sapiens, UniProt Q03181); experiment: Partial agonist activity at Gal4-fused PPARdelta LBD (unknown origin) expressed in HEK293T cells after 14 to 16 hrs by dual-Glo luciferase assay; type: cell-based; summary of the method: as §1
T6 sequence (Q03181 whole entry): T3 sequence (whole entry)

[7] = target: T3, Peroxisome proliferator-activated receptor delta (Homo sapiens); experiment: Partial agonist activity at Gal4-fused PPARdelta LBD (unknown origin) expressed in HEK293T cells after 14 to 16 hrs by dual-Glo luciferase assay relative to L165041; type: cell-based; summary of the method: as §1
[8] = tested on: PPARgamma/RXR (Homo sapiens); experiment: Partial agonist activity at PPARgamma/RXR (unknown origin) expressed in HEK293T cells at 0.1 to 1 uM after 14 to 16 hrs by PPRE1 reporter gene based dual-Glo luciferase assay; settings: HEK-293T
[9] = target: T7, RXR alpha/PPAR gamma (Homo sapiens) (UniProt P37231+P19793); experiment: Partial agonist activity at 1:1 Gal4-fused PPARgamma LBD/Gal4-fused RXRalpha (unknown origin) expressed in HEK293T cells after 14 to 16 hrs by dual-Glo luciferase assay; type: cell-based
Summary of the method: (§2)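 Gal4-PPARγ hybrid reporter assay in HEK293T cells with Gal4-RXRα co-transfected. Firefly luciferase is the read-out, with constitutive renilla as the transfection and viability control. Efficacy is expressed relative to pioglitazone (1 µM). Activity data are normalized to counter variations in receptor protein amount.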

[10] = Effect on recombinant PPARgamma LBD/N-terminal GFP-fused RXRalpha mutant LBD (unknown origin) protein-protein dimerization at 10 uM measured after 2 hrs by HTRF assay; settings: human
Summary of the method: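 Cell-free HTRF assay of PPARγ–RXRα dimerization on recombinant proteins.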

[11] = target: T7, RXR alpha/PPAR gamma (Homo sapiens); experiment: Partial agonist activity at 1:2 Gal4-fused PPARgamma LBD/Gal4-fused RXRalpha (unknown origin) expressed in HEK293T cells at 0.1 to 1 uM after 14 to 16 hrs by dual-Glo luciferase assay; type: cell-based; summary of the method: as §2
[12] = target: T5, Peroxisome proliferator-activated receptor gamma (Homo sapiens); experiment: Partial agonist activity at recombinant N-terminal GFP-fused PPARgamma LBD (unknown origin) assessed as increase in biotinylated-CBP peptide recruitment measured after 2 hrs by HTRF assay
Summary of the method: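 Cell-free HTRF assay of CBP coactivator recruitment to recombinant PPARγ protein.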

Compound	EC50 [1] [µM]	max activation [2] [%]	Activity [3]	EC50 [4] [µM]	max activation [5] [%]	EC50 [6] [µM]	max activation [7] [%]	EC50 [8] [µM]	Activity [9]	Activity [10]	Activity [11]	Activity [12]
CCCCC(Sc1nc2ccc(NC(=O)c3ccc(C(C)(C)C)cc3)cc2s1)C(=O)O (centres undefined)	3.7	11	inactive	4.4	7.1							
CCCCCCC(Sc1nc2ccc(NCc3ccc4ccccc4c3)cc2s1)C(=O)O (centres undefined)	3	32		4	53	4.3	23					
CCCCCCC(Sc1nc2ccc(NS(=O)(=O)c3ccc(C(C)(C)C)cc3)cc2s1)C(=O)O (centres undefined)	0.7	17	inactive	0.9	30							
CCCCCCC(Sc1nc2ccc(NCc3ccc(Cl)c(Cl)c3)cc2s1)C(=O)O (centres undefined)	2.8	26		1.4	73	> 10						
CCCCCC[C@@H](Sc1nc2ccc(NS(=O)(=O)c3ccc(Cl)cc3Cl)cc2s1)C(=O)O	0.0016	18		0.43	101	0.81	26	0.16	Active	Not Active	Active	Active
CCCCCC[C@H](Sc1nc2ccc(NS(=O)(=O)c3ccc(Cl)cc3Cl)cc2s1)C(=O)O	0.16	28		0.25	75	0.4	13			Not Active		
CCCCCCC(Sc1nc2ccc(NS(=O)(=O)c3ccc(-c4ccccc4)cc3)cc2s1)C(=O)O (centres undefined)	0.26	23	inactive	5	26							
CCCCCCC(Sc1nc2ccc(NC(=O)c3ccccc3)cc2s1)C(=O)O (centres undefined)	4.9	31		0.77	43	7	27					
CCCCCCC(Sc1nc2ccc(NS(=O)(=O)c3ccc(Cl)cc3)cc2s1)C(=O)O (centres undefined)	0.05	16		0.7	39	5.3	21					
CCCCCCC(Sc1nc2ccc(NCc3ccc(C(F)(F)F)cc3)cc2s1)C(=O)O (centres undefined)	1.8	59		3.1	39	> 10						
CCCCCCC(Sc1nc2ccc(NCc3cccc(Cl)c3)cc2s1)C(=O)O (centres undefined)	1.5	51	inactive	1.9	47							
CCCCCCC(Sc1nc2ccc(NCc3ccccc3)cc2s1)C(=O)O (centres undefined)	1.7	28		1	47	6.1	19					
CCCCCCC(Sc1nc2ccc(NCc3ccc(C(C)(C)C)cc3)cc2s1)C(=O)O (centres undefined)	3.7	39	inactive	4	28							
CCCCCCC(Sc1nc2ccc(NCc3ccc(Cl)cc3)cc2s1)C(=O)O (centres undefined)	2.4	37	inactive	1.36	50							
CCCCCCC(Sc1nc2ccc(NCc3cc(Cl)cc(Cl)c3)cc2s1)C(=O)O (centres undefined)	2.9	19		3.8	35	9.2	25					
CCCCCCC(Sc1nc2ccc(NCc3ccc(-c4ccccc4)cc3)cc2s1)C(=O)O (centres undefined)	0.77	26		0.4	34	> 10						
CCCCCCC(Sc1nc2ccc(NC(=O)c3ccc(C(C)(C)C)cc3)cc2s1)C(=O)O (centres undefined)	4.3	12		3.1	19	6.2	22					
